Data published in ChEMBL document CHEMBL5674883, “The Heterochromatin Landscape in Migrating Cells and the Importance of H3K27me3 for Associated Transcriptome Alterations” (Cells, 2018).

Experiments:
Type in all cases: cell-based
[1] = target: T1, RNA polymerase II (Mus musculus) (UniProt P08775+Q8CFI7+P97760+A0A3Q4L2S8+Q80UW8+P61219+P62488+Q923G2+P60898+O08740+Q63871+P62876); test: Inhibition of RNA polymerase II in mouse B16-F1 migrating cells assessed as fold change in Mtch1-RNA stability at 0.1 mM measured by ChIP-seq analysis relative to control cells
[2] = target: T1, RNA polymerase II (Mus musculus); test: Inhibition of RNA polymerase II in mouse B16-F1 migrating cells assessed as fold change in Mad2l2-RNA stability at 0.1 mM measured by ChIP-seq analysis relative to control cells
[3] = target: T1, RNA polymerase II (Mus musculus); test: Inhibition of RNA polymerase II in mouse B16-F1 migrating cells assessed as fold change in Brd2-RNA stability at 0.1 mM measured by […] analysis relative to control cells
[4] = target: T1, RNA polymerase II (Mus musculus); test: Inhibition of RNA polymerase II in mouse B16-F1 migrating cells assessed as fold change in Acbd6-RNA stability at 0.1 mM measured by […] analysis relative to control cells
[5] = target: T1, RNA polymerase II (Mus musculus); test: Inhibition of RNA polymerase II in mouse B16-F1 migrating cells assessed as fold change in Chd1-RNA stability at 0.1 mM measured by ChIP-seq analysis relative to control cells
[6] = target: T1, RNA polymerase II (Mus musculus); test: Inhibition of RNA polymerase II in mouse B16-F1 migrating cells assessed as fold change in Kif18a-RNA stability at 0.1 mM measured by ChIP-seq analysis relative to control cells
[7] = target: T1, RNA polymerase II (Mus musculus); test: Inhibition of RNA polymerase II in mouse B16-F1 migrating cells assessed as fold change in Arpc4-RNA stability at 0.1 mM measured by […] analysis relative to control cells
[8] = target: T1, RNA polymerase II (Mus musculus); test: Inhibition of RNA polymerase II in mouse B16-F1 migrating cells assessed as fold change in 2310030G06Rik-RNA stability at 0.1 mM measured by […] analysis relative to control cells
[9] = target: T1, RNA polymerase II (Mus musculus); test: Inhibition of RNA polymerase II in mouse B16-F1 migrating cells assessed as fold change in Cenpc1-RNA stability at 0.1 mM measured by […] analysis relative to control cells
[10] = target: T1, RNA polymerase II (Mus musculus); test: Inhibition of RNA polymerase II in mouse B16-F1 migrating cells assessed as fold change in Nek7-RNA stability at 0.1 mM measured by ChIP-seq analysis relative to control cells
[11] = target: T1, RNA polymerase II (Mus musculus); test: Inhibition of RNA polymerase II in mouse B16-F1 migrating cells assessed as fold change in Shprh-RNA stability at 0.1 mM measured by […] analysis relative to control cells
[12] = target: T1, RNA polymerase II (Mus musculus); test: Inhibition of RNA polymerase II in mouse B16-F1 migrating cells assessed as fold change in Mbtd1-RNA stability at 0.1 mM measured by ChIP-seq analysis relative to control cells
[13] = target: Histone-lysine N-methyltransferase EZH2 (Mus musculus) (UniProt Q61188); test: Inhibition of EZH2 in mouse B16-F1 migrating cells assessed as fold change in H3K27me3-buffered regulated Ptp4a1-mRNA expression at 3 uM measured by […] analysis relative to control cells
In short: (§1)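 Confluent B16-F1 cells on fibronectin-coated plates, cultured at 37 °C and 7% CO2, were scratched at multiple sites to induce migration. They were then held 3 h in growth medium containing 3 µM GSK343, with the inhibitor added 3 h before lysis. Unscratched cells served as controls. Poly A mRNA was analysed by RNA-seq (n=3 GSK343, n=5 controls). Linear models removed batch effects, and buffered genes were those altered only under GSK343 (FDR <0.05, fold change >1.3).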

[14] = target: Histone-lysine N-methyltransferase EZH2 (Mus musculus) (UniProt Q61188); test: Inhibition of EZH2 in mouse B16-F1 migrating cells assessed as fold change in H3K27me3-buffered regulated Nup37-mRNA expression at 3 uM measured by […] analysis relative to control cells; in short: as §1
[15] = target: Histone-lysine N-methyltransferase EZH2 (Mus musculus) (UniProt Q61188); test: Inhibition of EZH2 in mouse B16-F1 migrating cells assessed as fold change in H3K27me3-independent regulated Pwwp2b-mRNA expression at 3 uM measured by […] analysis relative to control cells
In short: (§2)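 Confluent B16-F1 cells on fibronectin-coated plates were scratched at multiple sites, washed once with DMEM and left to migrate 3 h in growth medium (37 °C, 7% CO2); unscratched cells served as control. GSK343 (3 µM) was added 3 h before lysis. Poly A mRNA was sequenced (RNA-seq), with 5 replicates for untreated and 3 for treated cells. Differential expression was called by linear model with batch correction, at FDR <0.05 and fold change ≥1.3.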

[16] = target: Histone-lysine N-methyltransferase EZH2 (Mus musculus) (UniProt Q61188); test: Inhibition of EZH2 in mouse B16-F1 migrating cells assessed as fold change in H3K27me3-buffered regulated Pltp-mRNA expression at 3 uM measured by […] analysis relative to control cells; in short: as §1
[17] = target: Histone-lysine N-methyltransferase EZH2 (Mus musculus) (UniProt Q61188); test: Inhibition of EZH2 in mouse B16-F1 migrating cells assessed as fold change in H3K27me3-dependent regulated Ccno-mRNA expression at 3 uM measured by ChIP-seq analysis relative to control cells; in short: as §2
[18] = target: Histone-lysine N-methyltransferase EZH2 (Mus musculus) (UniProt Q61188); test: Inhibition of EZH2 in mouse B16-F1 migrating cells assessed as fold change in H3K27me3-buffered regulated Ern1-mRNA expression at 3 uM measured by ChIP-seq analysis relative to control cells; in short: as §1
[19] = target: Histone-lysine N-methyltransferase EZH2 (Mus musculus) (UniProt Q61188); test: Inhibition of EZH2 in mouse B16-F1 migrating cells assessed as fold change in H3K27me3-buffered regulated Rbl1-mRNA expression at 3 uM measured by […] analysis relative to control cells; in short: as §1
[20] = target: Histone-lysine N-methyltransferase EZH2 (Mus musculus) (UniProt Q61188); test: Inhibition of EZH2 in mouse B16-F1 migrating cells assessed as fold change in H3K27me3-buffered regulated A130010J15Rik-mRNA expression at 3 uM measured by […] analysis relative to control cells; in short: as §1
[21] = target: Histone-lysine N-methyltransferase EZH2 (Mus musculus) (UniProt Q61188); test: Inhibition of EZH2 in mouse B16-F1 migrating cells assessed as fold change in H3K27me3-buffered regulated Tcf7l1-mRNA expression at 3 uM measured by […] analysis relative to control cells; in short: as §2
[22] = target: Histone-lysine N-methyltransferase EZH2 (Mus musculus) (UniProt Q61188); test: Inhibition of EZH2 in mouse B16-F1 migrating cells assessed as fold change in H3K27me3-independent regulated Tmem179-mRNA expression at 3 uM measured by […] analysis relative to control cells; in short: as §2
[23] = target: Histone-lysine N-methyltransferase EZH2 (Mus musculus) (UniProt Q61188); test: Inhibition of EZH2 in mouse B16-F1 migrating cells assessed as fold change in H3K27me3-independent regulated Selenbp1-mRNA expression at 3 uM measured by […] analysis relative to control cells; in short: as §2
[24] = target: Histone-lysine N-methyltransferase EZH2 (Mus musculus) (UniProt Q61188); test: Inhibition of EZH2 in mouse B16-F1 migrating cells assessed as fold change in H3K27me3-buffered regulated Cntrob-mRNA expression at 3 uM measured by […] analysis relative to control cells; in short: as §1
[25] = target: Histone-lysine N-methyltransferase EZH2 (Mus musculus) (UniProt Q61188); test: Inhibition of EZH2 in mouse B16-F1 migrating cells assessed as fold change in H3K27me3-independent regulated Hells-mRNA expression at 3 uM measured by […] analysis relative to control cells; in short: as §2
[26] = target: Histone-lysine N-methyltransferase EZH2 (Mus musculus) (UniProt Q61188); test: Inhibition of EZH2 in mouse B16-F1 migrating cells assessed as fold change in H3K27me3-independent regulated Klf15-mRNA expression at 3 uM measured by […] analysis relative to control cells; in short: as §2

Chain of Histone-lysine N-methyltransferase EZH2 (Mus musculus) (Q61188 whole entry): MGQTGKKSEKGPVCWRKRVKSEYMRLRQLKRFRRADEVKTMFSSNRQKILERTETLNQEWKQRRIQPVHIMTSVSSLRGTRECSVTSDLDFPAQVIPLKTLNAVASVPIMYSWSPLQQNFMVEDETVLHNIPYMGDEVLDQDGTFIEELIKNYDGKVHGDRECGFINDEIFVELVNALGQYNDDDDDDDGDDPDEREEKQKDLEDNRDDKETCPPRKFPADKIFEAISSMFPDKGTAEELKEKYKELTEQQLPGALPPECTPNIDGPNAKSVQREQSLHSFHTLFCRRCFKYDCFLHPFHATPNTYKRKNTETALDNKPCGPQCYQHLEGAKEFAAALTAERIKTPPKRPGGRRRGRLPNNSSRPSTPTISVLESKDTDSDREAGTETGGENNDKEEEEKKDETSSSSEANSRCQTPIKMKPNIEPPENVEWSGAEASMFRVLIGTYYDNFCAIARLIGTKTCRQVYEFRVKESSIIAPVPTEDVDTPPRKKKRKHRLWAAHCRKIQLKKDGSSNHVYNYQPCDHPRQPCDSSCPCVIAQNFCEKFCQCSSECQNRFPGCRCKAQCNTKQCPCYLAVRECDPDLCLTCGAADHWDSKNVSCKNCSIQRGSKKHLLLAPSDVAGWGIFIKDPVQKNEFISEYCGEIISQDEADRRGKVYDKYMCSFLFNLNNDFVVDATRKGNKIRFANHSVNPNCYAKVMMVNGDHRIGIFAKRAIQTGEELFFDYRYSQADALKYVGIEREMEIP

SMILES: OC[C@H]1O[C@@H](n2cnc3cc(Cl)c(Cl)cc32)[C@H](O)[C@@H]1O
- log2FC [1]: 0.46
- log2FC [2]: 0.43
- log2FC [3]: -0.66
- log2FC [4]: 0.43
- log2FC [5]: -0.56
- log2FC [6]: -1.13
- log2FC [7]: 0.44
- log2FC [8]: -0.91
- log2FC [9]: -0.84
- log2FC [10]: -0.66
- log2FC [11]: -0.62
- log2FC [12]: -0.62

SMILES: CCCc1cc(C)[nH]c(=O)c1CNC(=O)c1cc(-c2ccnc(N3CCN(C)CC3)c2)cc2c1cnn2C(C)C
- log2FC [13]: 0.38
- log2FC [14]: -0.38
- log2FC [15]: 0.46
- log2FC [16]: 0.39
- log2FC [17]: 1.02
- log2FC [18]: 0.72
- log2FC [19]: -0.43
- log2FC [20]: -0.42
- log2FC [21]: -0.48
- log2FC [22]: 1.1
- log2FC [23]: 1.01
- log2FC [24]: -0.42
- log2FC [25]: -0.45
- log2FC [26]: -0.5
